Data set [1] has as its system MIA PaCa-2. Briefly: Cytotoxicity against human MIAPaCa2 cells assessed as decrease in cell viability after 48 hrs by MTS assay. Type of data set: functional. To be noted: for CC50: MIA PaCa-2, 48 h. The procedure, abridged:
(§1)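 Cells were seeded at equal numbers and, after 24 h, exposed to compounds (0–30 µM) for 48 h. MTS reagent (20% v/v) was then added for 1–4 h, and OD490 was read. Cell-free medium wells served as blanks. Media were DMEM/F12 + 10% FBS for BT-474; DMEM + 10% FBS for DU-145 and MDA-MB-231; and DMEM + 10% FBS + 2.5% horse serum for MiaPaCa-2. Values are mean ± SD, n=6.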

The test system of data set [2] is DU-145. The data set can be described thus: Cytotoxicity against human DU145 cells assessed as decrease in cell viability after 48 hrs by MTS assay. Particulars: for CC50: DU-145, 48 h. Type of data set: functional. The procedure, abridged: as §1
For data set [3], the system named is BT-474. The data set can be described thus: Cytotoxicity against human BT474 cells assessed as decrease in cell viability after 48 hrs by MTS assay. Type of data set: functional. To be noted: for CC50: BT-474, 48 h. The procedure, abridged:
as §1

Data set [4] relates to MDA-MB-231. The data set can be described thus: Cytotoxicity against human MDA-MB-231 cells assessed as decrease in cell viability after 48 hrs by MTS assay. Type of data set: functional. To be noted: for CC50: MDA-MB-231, 48 h. The procedure, abridged:
as §1

Data set [5] concerns MIA PaCa-2. Briefly: Cytotoxicity against human MIAPaCa2 cells assessed as cell death at 7.5 uM after 48 hrs by MTS assay. Type of data set: functional. The procedure, abridged: (§2)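 Equal numbers of cells were plated. After 24 h they were exposed to compounds (0–30 µM) for 48 h, then given MTS reagent (20% v/v) for 1–4 h. OD490 was read against cell-free blank wells; mean ± SD of 6 determinations. Media: BT-474 in DMEM/F12 + 10% FBS; DU-145, JIMT-1 and MDA-MB-231 in DMEM + 10% FBS; MiaPaCa-2 in DMEM + 10% FBS + 2.5% horse serum; PC-3 in F12K + 10% FBS; all with penicillin/streptomycin.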

Data set [6] deals with DU-145. Briefly: Cytotoxicity against human DU145 cells assessed as cell death at 7.5 uM after 48 hrs by MTS assay. Type of data set: functional. The procedure, abridged:
as §2

In data set [7] the test system is BT-474. The data set can be described thus: Cytotoxicity against human BT474 cells assessed as cell death at 7.5 uM after 48 hrs by MTS assay. Type of data set: functional. The procedure, abridged: as §2
Data set [8] deals with MDA-MB-231. Briefly: Cytotoxicity against human MDA-MB-231 cells assessed as cell death at 7.5 uM after 48 hrs by MTS assay. Type of data set: functional. The procedure, abridged: as §2
The subject of data set [9] is PC-3. Briefly: Cytotoxicity against human PC3 cells assessed as cell death at 7.5 uM after 48 hrs by MTS assay. Type of data set: functional. The procedure, abridged:
as §2

Data set [10] relates to JIMT-1. The data set can be described thus: Cytotoxicity against human JIMT1 cells assessed as cell death at 7.5 uM after 48 hrs by MTS assay. Type of data set: functional. The procedure, abridged:
as §2

The test system of data set [11] is BT-474. The data set can be described thus: Disruption of cancer stem cells spheroids derived from human BT474 cells at >=5 uM after 3 days by microscopic analysis. Type of data set: functional, cell-based. The procedure, abridged:
(§3)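 Cancer stem cells were isolated from BT-474 by ALDH1 activity. Equal numbers were seeded in ultra-low-adhesion wells and grown to spheroids. Spheroids were then incubated with or without compounds for 3 days. Spheroid integrity was assessed by light microscopy (×10). Viability was measured in parallel by MTS.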

The test system of data set [12] is BT-474. The data set can be described thus: Cytotoxicity against cancer stem cells derived from human BT474 cells assessed as cancer stem cell death at 7.5 uM after 3 days by MTS assay. Type of data set: functional. The procedure, abridged: (§4)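 CSCs were isolated from BT-474 using ALDH1 activity as the stemness marker. They were grown in ultra-low adhesion wells for 4 days to form spheroids. Spheroids were then exposed to compounds (0–20 µM) for 3 days. Viability was read by MTS assay and expressed as % of untreated control.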

For data set [13], the system named is DU-145. Briefly: Cytotoxicity against human DU145 cells assessed as decrease in cell viability up to 8 uM after 48 hrs in absence of pan-caspase inhibitor QVD-OPh by MTS assay. Type of data set: functional, cell-based. The procedure, abridged:
(§5)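 DU-145 and JIMT-1 cells (DMEM + 10% FBS) were treated with compounds with or without the pan-caspase inhibitor QVD-OPh (40 µM). Viability was read by MTS: cells were seeded, treated 24 h later for 48 h, given MTS (20% v/v) for 1–4 h, and read at OD490 against cell-free blanks.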

Data set [14] has as its system DU-145. Briefly: Cytotoxicity against human DU145 cells assessed as decrease in cell viability up to 8 uM after 48 hrs in presence of pan-caspase inhibitor QVD-OPh by MTS assay. Type of data set: functional, cell-based. The procedure, abridged:
as §5

Data set [15] deals with JIMT-1. The data set can be described thus: Cytotoxicity against human JIMT1 cells assessed as decrease in cell viability up to 8 uM after 48 hrs in presence of pan-caspase inhibitor QVD-OPh by MTS assay. Type of data set: functional, cell-based. The procedure, abridged:
as §5

Data set [16] concerns JIMT-1. The data set can be described thus: Cytotoxicity against human JIMT1 cells assessed as decrease in cell viability up to 8 uM after 48 hrs in absence of pan-caspase inhibitor QVD-OPh by MTS assay. Type of data set: functional, cell-based. The procedure, abridged: as §5
The test system of data set [17] is Erythrocyte. The data set can be described thus: Induction of hemolysis in sheep erythrocytes at 30 uM after 30 mins by spectrophotometric analysis. Type of data set: functional, Ovis aries.
In data set [18] the test system is DU-145. Briefly: Induction of cell death in human DU145 cells assessed as rounding up of cells at 6 uM after 6 hrs fluorescence microscopic analysis. Type of data set: functional, cell-based. The procedure, abridged:
(§6)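 DU-145 cells were incubated with compounds at 6 µM for 6 h. They were then stained with cell-impermeant ethidium homodimer-1 and examined by fluorescence microscopy for cell rounding and red DNA staining. Cells given 0.01% Triton X-100 for 10 min served as the lysis control.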

The test system of data set [19] is JIMT-1. Briefly: Induction of cell death in human JIMT1 cells assessed as rounding up of cells at 4 uM after 6 hrs by fluorescence microscopic analysis. Type of data set: functional, cell-based.
The nature of data set [20]: Stability in bovine liver extracts assessed as bovine liver glycosidase mediated compound cleavage by TLC analysis. Type of data set: ADME, Bos taurus. To be noted: cattle. The procedure, abridged:
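A bovine liver glycosidase fraction in 0.05 M sodium citrate pH 5.0 was combined with 0.2 M citrate pH 4.4 buffer, substrate (30 mM stock) and Triton X-100 (10% stock) for solubilization. Controls were no enzyme and a β-D-glucose-based GAEL. After 1 h, methanol was added, the mixture was centrifuged, and the supernatant was analysed by TLC. Run in quadruplicate.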

Data set [21] relates to DU-145. Briefly: Induction of membrane lysis in human DU145 cells at 6 uM after 6 hrs by EthD-1 staining based fluorescence microscopic analysis. Type of data set: functional, cell-based. The procedure, abridged: as §6
Data set [22] deals with JIMT-1. Briefly: Induction of membrane lysis in human JIMT1 cells at 4 uM after 6 hrs by EthD-1 staining based fluorescence microscopic analysis. Type of data set: functional, cell-based.
The test system of data set [23] is BXPC-3. The data set can be described thus: Induction of cell death in human BxPC3 cells assessed as clear large vacuole formation at 5 uM after 4 hrs.
Data set [24] concerns BT-474. Briefly: Disruption of cancer stem cells spheroids derived from human BT474 cells at >=7.5 uM after 3 days by microscopic analysis. Type of data set: functional, cell-based. The procedure, abridged:
as §3

The subject of data set [25] is BT-474. The data set can be described thus: Disruption of cancer stem cells spheroids derived from human BT474 cells at 7.5 uM after 3 days by microscopic analysis. Type of data set: functional, cell-based. The procedure, abridged:
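Equal numbers of ALDH1-selected BT-474 cancer stem cells were seeded in ultra-low adhesion wells and grown to form spheroids. Spheroids were incubated with or without compound for 3 days. Spheroid integrity was judged by microscopic imaging at ×10.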

Data set [26] relates to BT-474. The data set can be described thus: Cytotoxicity against cancer stem cells derived from human BT474 cells assessed as cancer stem cell death at 20 uM after 3 days by MTS assay. Type of data set: functional. The procedure, abridged: as §4

These results are taken from ChEMBL document CHEMBL4007413, “Replacing d-Glucosamine with Its l-Enantiomer in Glycosylated Antitumor Ether Lipids (GAELs) Retains Cytotoxic Effects against Epithelial Cancer Cells and Cancer Stem Cells” (J Med Chem, 2017).

The structures appear in SMILES notation. Activity calls are given as the source filed them. The rule behind the calls is not given here.

`CCCCCCCCCCCCCCCCOC[C@H](CO[C@@H]1O[C@@H](CN)[C@H](OCc2ccccc2)[C@@H](O)[C@@H]1N)OC`: the CC50 in [1], in data set [2], in data set [3] and in data set [4] was 2 to 6 µM in each case. Moreover, the Activity in data set [5], in data set [6], in [7], in data set [8], in data set [9] and in data set [10] was more than 95% throughout. Besides, the Activity is on record as more than 95% in [12] and less than 5% in data set [17]. Moreover, the outcome in data set [11], in [13], in [14], in [15], in [16] and in data set [18] was Active. The outcome in [19] and in data set [23] was Active. The Stability result in data set [20] is “Stable”. Further, the result in data set [21] and in data set [22] was inactive.

Turning to `CCCCCCCCCCCCCCCCOC[C@H](CO[C@@H]1O[C@@H](CN)[C@H](O)[C@@H](O)[C@@H]1N)OC`, the CC50 in [1], in [2], in [3] and in data set [4] was 4 to 11 µM each time. Moreover, the result in [24], in [13], in [14], in [15] and in data set [16] was Active. In addition, in [17], the Activity was less than 5%.

For `CC[C@@H](C(=O)[C@@H](C)[C@@H](O)[C@H](C)[C@@H]1O[C@@H]([C@@H](CC)C(=O)O)CC[C@@H]1C)[C@H]1O[C@]2(C=C[C@@H](O)[C@]3(CC[C@@](C)([C@H]4CC[C@](O)(CC)[C@H](C)O4)O3)O2)[C@H](C)C[C@@H]1C` [SALINOMYCIN], the result in data set [1], in [2], in data set [3] and in [4] was Active. Also, in data set [25], the outcome was inactive. Besides, the Activity was 60% in data set [12] and 87% in data set [26].

On to `CCCCCCCCCCCCCCCCOC[C@H](CO[C@@H]1O[C@H](CN)[C@@H](OCc2ccccc2)[C@H](O)[C@H]1N)OC`, for which the CC50 in [1], in data set [2], in data set [3] and in data set [4] was 2 to 6 µM each time. Besides, the Activity in data set [5], in [6], in data set [7], in data set [8], in [9] and in data set [10] was more than 95% each time. Further, the Activity in data set [12] is more than 95%; in data set [17] it was less than 5%. The outcome in data set [11], in [18] and in data set [19] was Active. For the same compound, the outcome in data set [21] and in data set [22] was inactive.
